The test system of one assay is Amphibalanus amphitrite. As to the kind of experiment: Antifouling activity against barnacle Balanus amphitrite Darwin. In kind it is functional, organism-based. Put shortly: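 Barnacle nauplii were reared to cyprids at 26−28 °C and fed Chaetoceros gracilis, reaching the cyprid stage within four days. Fresh cyprids were used for testing, and the value is reported as IC50.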

The subject of another assay is BGC-823. As to the kind of experiment: Cytotoxicity against human BGC823 cells by MTT assay. In kind it is functional, cell-based. In general terms: Tetrazolium assays rely on reduction of a dye to a coloured formazan, in cell work by metabolically active cells.
The test system of another assay is A549. As to the kind of experiment: Cytotoxicity against human A549 cells by MTT assay. In kind it is functional, cell-based.
In another assay the test system is HepG2. In words: Cytotoxicity against human HepG2 cells by MTT assay. In kind it is functional, cell-based.
The test system of the next assay is HCT-8. As to the kind of experiment: Cytotoxicity against human HCT8 cells by MTT assay. In kind it is functional, cell-based.
The subject of another assay is SK-OV-3. As to the kind of experiment: Cytotoxicity against human SKOV3 cells by MTT assay. It counts as functional, cell-based.
Assay [1] in a line: Antiinflammatory activity in BALB/c mouse splenocytes assessed as inhibition of LPS-induced TNFalpha production at 10 uM after 24 hrs. In kind it is functional. The note with it: Splenocyte. Summed up: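 BALB/c mouse splenocyte suspensions were cultured in RPMI 1640 with 10% FBS. Compounds were dissolved in DMSO and given at 10 μM for 24 h, followed by LPS stimulation at 1 μg/mL. NK-007 at 100 nM served as positive control. TNF-α in culture supernatants was measured with cytometric bead array kits and reported as inhibitory rate.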

The results in this text go back to ChEMBL document CHEMBL2417487, “Asteriscane-type sesquiterpenoids from the soft coral Sinularia capillosa” (J Nat Prod, 2013).

Molecules are shown by their SMILES. Converted amounts (≈) assume the structure as drawn.

The compound `CC(=O)CC/C=C(/C)C[C@@H]1CC(C)(C)CC1=O` gave a concentration for a half-maximal effect (EC50) with Amphibalanus amphitrite of 13.9 µg/mL (≈ 58.8 µM).
For the compound `CC1=C[C@]2(O)CC(C)(C)C[C@]23O[C@@]1(O)CC[C@H]3C`, the IC50 with BGC-823, with A549, in the assay on HepG2, in the assay with HCT-8 and in the assay with SK-OV-3 was > 10 µg/mL throughout.
`CC1=C[C@@]23CC(C)(C)C[C@@]2(O)[C@H](C)CC[C@@H]1O3`: the IC50 in the assay on BGC-823, in the assay on A549, with HepG2, in the assay with HCT-8 and in the assay with SK-OV-3 was > 10 µg/mL throughout.
With `CC1=CC2=CC(C)(C)C[C@@]23O[C@]1(O)CC[C@H]3C`, the half-maximal inhibitory concentration (IC50) in the assay with BGC-823, with A549, in the assay with HepG2, in the assay on HCT-8 and in the assay with SK-OV-3 was > 10 µg/mL in each case.
In the case of `CC1(C)CC2=C[C@@](C)(O)[C@@]3(O)CC[C@@](C)(O)[C@]2(C1)O3`, the IC50 with BGC-823, in the assay on A549, in the assay with HepG2, with HCT-8 and in the assay with SK-OV-3 was > 10 µg/mL each time.
Take `CC(=O)CC/C=C(/C)CC1=CC(C)(C)CC1=O`: the IC50 in the assay with BGC-823, in the assay with A549, with HepG2, in the assay with HCT-8 and with SK-OV-3 was > 10 µg/mL in each case.
Regarding `C/C(=C/CC[C@H](C)O)CC1=CC(C)(C)CC1=O`, the 50% inhibitory concentration (IC50) in the assay with BGC-823, in the assay on A549, with HepG2, with HCT-8 and in the assay on SK-OV-3 was > 10 µg/mL each time.
Regarding `CC(=O)/C=C1/CC(C)(C)C[C@]12OC(=O)CC[C@H]2C`, the IC50 with BGC-823, in the assay on A549, in the assay on HepG2, in the assay on HCT-8 and in the assay on SK-OV-3 was > 10 µg/mL in each case.
Regarding `CC(=O)C[C@@H]1CC(C)(C)C=C1[C@]1(C)CCC(=O)O1`, the half-inhibitory concentration (IC50) in the assay with BGC-823, in the assay with A549, with HepG2, in the assay on HCT-8 and with SK-OV-3 was > 10 µg/mL in each case.
Turning to `C[C@@H]1CCC(=O)[C@](C)(O)/C=C2/CC(C)(C)C[C@@H]21`, the IC50 was 9.7 µM in the assay with Amphibalanus amphitrite; > 10 µg/mL with BGC-823; > 10 µg/mL in the assay with A549; > 10 µg/mL in the assay with HepG2; > 10 µg/mL with HCT-8; > 10 µg/mL in the assay with SK-OV-3.
On to `C/C1=C/C2=C(CC(C)(C)[C@@H]2O)[C@H](C)CC[C@@H]1O`, for which the concentration for half-maximal inhibition (IC50) in the assay with BGC-823, in the assay on A549, with HepG2, in the assay with HCT-8 and in the assay on SK-OV-3 was > 10 µg/mL each time. Also, in assay [1], the inhibition at 10 µM was determined as 16%.
For the compound `C/C1=C/C2=C(CC(C)(C)[C@H]2O)[C@H](C)CC[C@@H]1O`, the 50% inhibitory concentration (IC50) in the assay on BGC-823, in the assay on A549, in the assay with HepG2, in the assay with HCT-8 and with SK-OV-3 was > 10 µg/mL each time.
For the compound `C/C1=C/C2=C(CC(C)(C)C2=O)[C@H](C)CC[C@@H]1O`, the concentration for half-maximal inhibition (IC50) with BGC-823, in the assay on A549, in the assay on HepG2, in the assay on HCT-8 and in the assay on SK-OV-3 was > 10 µg/mL in each case.
`C/C1=C/[C@]23O[C@]2(CC(C)(C)C3=O)[C@H](C)CC[C@@H]1O`: the IC50 with BGC-823, in the assay on A549, with HepG2, with HCT-8 and with SK-OV-3 was > 10 µg/mL each time.
Turning to `C/C1=C/C2=C(CC(C)(C)C2=O)[C@H](C)CCC1=O`, the IC50 with BGC-823, in the assay on A549, with HepG2, in the assay on HCT-8 and in the assay with SK-OV-3 was > 10 µg/mL each time.
With `C/C1=C/C2=CC(C)(C)C[C@@]2(OO)[C@H](C)CC[C@@H]1O`, the IC50 in the assay on BGC-823, in the assay with A549, in the assay with HepG2, in the assay with HCT-8 and with SK-OV-3 was > 10 µg/mL in each case.
`C/C1=C/C2=CC(C)(C)C[C@]2(OO)[C@H](C)CC[C@@H]1O`: the half-inhibitory concentration (IC50) in the assay on BGC-823, in the assay with A549, in the assay on HepG2, in the assay with HCT-8 and in the assay with SK-OV-3 was > 10 µg/mL in each case.
In the case of `C[C@@H]1CC[C@]2(O)O[C@]13CC(C)(C)CC3=C[C@@]2(C)O`, the concentration for half-maximal inhibition (IC50) in the assay with Amphibalanus amphitrite is 54 µM; with BGC-823, > 10 µg/mL; in the assay on A549, > 10 µg/mL; in the assay on HepG2 it was > 10 µg/mL; with HCT-8, > 10 µg/mL; in the assay with SK-OV-3, > 10 µg/mL. Further, in assay [1], the inhibition at 10 µM is 21%.
As for `C[C@@H]1CC[C@]2(O)O[C@]13CC(C)(C)[C@H](O)C3=C[C@@]2(C)O`, the concentration for half-maximal inhibition (IC50) with BGC-823, with A549, with HepG2, with HCT-8 and in the assay with SK-OV-3 was > 10 µg/mL in each case.
Regarding `CC(=O)CC/C=C(/C)C[C@H]1CC(C)(C)CC1=O` [(-)-SINULARONE A], 74 µM corresponded to half-maximal inhibition in the assay with Amphibalanus amphitrite (IC50). In assay [1], the inhibition at 10 µM was found to be 23%.

The term EC50 denotes the concentration needed to bring the measured effect to its halfway point. A lower EC50 goes with an effect from little substance. The IC50 is the concentration that inhibits the measured activity by half. Low readings indicate higher potency, high ones lower potency. As usually defined, the inhibition is how much of the control response was suppressed.
